Columns and labels:
Assay type in all cases: functional
[1] = test system: Human immunodeficiency virus 1; assay: Antiviral activity against HIV1 isolate with RT 190E mutation relative to wild type
In short: (§1)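 Mutant RT clones built in pNL4-3.Luc.R−E− reporter, VSV-G-pseudotyped, single-round infection of HeLa-JC53 cells (15,000/well, MOI 0.03) with 1:4 serial compound dilutions in DMEM (phenol red-free), 2% FBS, 0.2% final DMSO; 48 h at 37°C, 5% CO2; luciferase chemiluminescence read-out. Fold change in EC50 relative to wild-type virus; mean of two tests.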

[2] = test system: Human immunodeficiency virus 1; assay: Antiviral activity against HIV1 isolate with RT 103N, 108I, 181C mutation relative to wild type
[3] = test system: Human immunodeficiency virus 1; assay: Antiviral activity against HIV1 isolate with RT 103S mutation relative to wild type; in short: as §1
[4] = test system: Human immunodeficiency virus 1; assay: Antiviral activity against HIV1 isolate with RT 181C mutation relative to wild type; in short: as §1
[5] = test system: Human immunodeficiency virus 1; assay: Antiviral activity against HIV1 isolate with RT 98G, 190A mutation relative to wild type
In short: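 VSV-G-pseudotyped pNL4-3.Luc.R−E− molecular clones carrying the RT mutations, single-round infection of HeLa-JC53 cells (15,000/well) at MOI 0.03. Compounds serially diluted 1:4 in DMSO then in phenol red-free DMEM with 2% FBS, final DMSO 0.2%. Incubated 48 h at 37°C, 5% CO2. Luciferase read-out by chemiluminescence gives the EC50. Fold change is relative to wt virus, mean of two tests.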

[6] = test system: Human immunodeficiency virus 1; assay: Antiviral activity against HIV1 isolate with RT 103N, 188H mutation relative to wild type
[7] = test system: Human immunodeficiency virus 1; assay: Antiviral activity against HIV1 isolate with RT 98G, 103N mutation relative to wild type; in short: as §1
[8] = test system: Human immunodeficiency virus 1; assay: Antiviral activity against HIV1 isolate with RT 103N, 181C mutation relative to wild type
[9] = test system: Human immunodeficiency virus 1; assay: Antiviral activity against HIV1 isolate with RT 103Q mutation relative to wild type; in short: as §1
[10] = test system: Human immunodeficiency virus 1; assay: Antiviral activity against HIV1 isolate with RT 103N, 181C, 190A mutation relative to wild type
[11] = test system: Human immunodeficiency virus 1; assay: Antiviral activity against HIV1 isolate with RT 106A, 190A mutation relative to wild type; in short: as §1
[12] = test system: Human immunodeficiency virus 1; assay: Antiviral activity against HIV1 isolate with RT 98G, 100I, 103N mutation relative to wild type; in short: as §1
[13] = test system: Human immunodeficiency virus 1; assay: Antiviral activity against HIV1 isolate with RT 236L mutation relative to wild type; in short: as §1
[14] = test system: Human immunodeficiency virus 1; assay: Antiviral activity against HIV1 isolate with RT 108I, 181C mutation relative to wild type; in short: as §1
[15] = test system: Human immunodeficiency virus 1; assay: Antiviral activity against HIV1 isolate with RT 188H mutation relative to wild type; in short: as §1
[16] = test system: Human immunodeficiency virus 1; assay: Antiviral activity against HIV1 isolate with RT 101E, 103N mutation relative to wild type
[17] = test system: Human immunodeficiency virus 1; assay: Antiviral activity against HIV1 isolate with RT 230L mutation relative to wild type; in short: as §1
[18] = test system: Human immunodeficiency virus 1; assay: Antiviral activity against HIV1 isolate with RT 98G, 188L mutation relative to wild type; in short: as §1
[19] = test system: Human immunodeficiency virus 1; assay: Antiviral activity against HIV1 isolate with RT 101P, 190A mutation relative to wild type
[20] = test system: Human immunodeficiency virus 1; assay: Antiviral activity against HIV1 isolate with RT 106L, 188L mutation relative to wild type; in short: as §1
[21] = test system: Human immunodeficiency virus 1; assay: Antiviral activity against HIV1 isolate with RT 101E, 103N, 190A mutation relative to wild type
[22] = test system: Human immunodeficiency virus 1; assay: Antiviral activity against HIV1 isolate with RT 101N, 103N mutation relative to wild type
[23] = test system: Human immunodeficiency virus 1; assay: Antiviral activity against HIV1 isolate with RT 103N, 106A mutation relative to wild type
[24] = test system: Human immunodeficiency virus 1; assay: Antiviral activity against HIV1 isolate with RT 98G mutation relative to wild type; in short: as §1
[25] = test system: Human immunodeficiency virus 1; assay: Antiviral activity against HIV1 isolate with RT 101H, 190A mutation relative to wild type
[26] = test system: Human immunodeficiency virus 1; assay: Antiviral activity against HIV1 isolate with RT 101R, 103N mutation relative to wild type
[27] = test system: Human immunodeficiency virus 1; assay: Antiviral activity against HIV1 isolate with RT 103R, 179D mutation relative to wild type; in short: as §1
[28] = test system: Human immunodeficiency virus 1; assay: Antiviral activity against HIV1 isolate with RT 179A mutation relative to wild type; in short: as §1
[29] = test system: Human immunodeficiency virus 1; assay: Antiviral activity against HIV1 isolate with RT 98G, 103N, 181C, 190A mutation relative to wild type; in short: as §1
[30] = test system: Human immunodeficiency virus 1; assay: Antiviral activity against HIV1 isolate with RT 101E, 181C, 190S mutation relative to wild type
[31] = test system: Human immunodeficiency virus 1; assay: Antiviral activity against HIV1 isolate with RT 106A, 181C mutation relative to wild type; in short: as §1
[32] = test system: Human immunodeficiency virus 1; assay: Antiviral activity against HIV1 isolate with RT 103N, 106I mutation relative to wild type
[33] = test system: Human immunodeficiency virus 1; assay: Antiviral activity against HIV1 isolate with RT 101Q, 181C, 190A mutation relative to wild type
[34] = test system: Human immunodeficiency virus 1; assay: Antiviral activity against HIV1 isolate with RT 108I, 181C, 190A mutation relative to wild type; in short: as §1
[35] = test system: Human immunodeficiency virus 1; assay: Antiviral activity against HIV1 isolate with RT 179D mutation relative to wild type; in short: as §1
[36] = test system: Human immunodeficiency virus 1; assay: Antiviral activity against HIV1 isolate with RT 98G, 103N, 181C mutation relative to wild type; in short: as §1
[37] = test system: Human immunodeficiency virus 1; assay: Antiviral activity against HIV1 isolate with RT 101Q, 103R mutation relative to wild type
[38] = test system: Human immunodeficiency virus 1; assay: Antiviral activity against HIV1 isolate with RT 103N, 225H mutation relative to wild type; in short: as §1
[39] = test system: Human immunodeficiency virus 1; assay: Antiviral activity against HIV1 isolate with RT 103N mutation relative to wild type
[40] = test system: Human immunodeficiency virus 1; assay: Antiviral activity against HIV1 isolate with RT 238T mutation relative to wild type; in short: as §1
[41] = test system: Human immunodeficiency virus 1; assay: Antiviral activity against HIV1 isolate with RT 101E mutation relative to wild type
[42] = test system: Human immunodeficiency virus 1; assay: Antiviral activity against HIV1 isolate with RT 103N, 108I mutation relative to wild type
[43] = test system: Human immunodeficiency virus 1; assay: Antiviral activity against HIV1 isolate with RT 108I mutation relative to wild type; in short: as §1
[44] = test system: Human immunodeficiency virus 1; assay: Antiviral activity against HIV1 isolate with RT 98G, 101E, 181C, 190A mutation relative to wild type; in short: as §1
[45] = test system: Human immunodeficiency virus 1; assay: Antiviral activity against HIV1 isolate with RT 101E, 190S mutation relative to wild type
[46] = test system: Human immunodeficiency virus 1; assay: Antiviral activity against HIV1 isolate with RT 179D, 188L mutation relative to wild type; in short: as §1
[47] = test system: Human immunodeficiency virus 1; assay: Antiviral activity against HIV1 isolate with RT 103N, 238T mutation relative to wild type; in short: as §1
[48] = test system: Human immunodeficiency virus 1; assay: Antiviral activity against HIV1 isolate with RT 101Q, 190S mutation relative to wild type
[49] = test system: Human immunodeficiency virus 1; assay: Antiviral activity against HIV1 isolate with RT 103N, 108I, 238T mutation relative to wild type
[50] = test system: Human immunodeficiency virus 1; assay: Antiviral activity against HIV1 isolate with RT 181V mutation relative to wild type; in short: as §1
[51] = test system: Human immunodeficiency virus 1; assay: Antiviral activity against HIV1 isolate with RT 98G, 181C mutation relative to wild type; in short: as §1
[52] = test system: Human immunodeficiency virus 1; assay: Antiviral activity against HIV1 isolate with RT 98G, 108I, 181C mutation relative to wild type; in short: as §1
[53] = test system: Human immunodeficiency virus 1; assay: Antiviral activity against HIV1 isolate with RT 190A mutation relative to wild type; in short: as §1

Structure (SMILES): NS(=O)(=O)c1ccc(NC(=O)CSc2nnc(Br)n2-c2ccc(C3CC3)c3ccccc23)c(Cl)c1
- Fold change [1]: >100
- Fold change [2]: 6.2
- Fold change [3]: 2.7
- Fold change [4]: 10
- Fold change [5]: 16
- Fold change [6]: 3.5
- Fold change [7]: 4.4
- Fold change [8]: 10
- Fold change [9]: 1.4
- Fold change [10]: >100
- Fold change [11]: >100
- Fold change [12]: 1.4
- Fold change [13]: 0.9
- Fold change [14]: 14
- Fold change [15]: 1.6
- Fold change [16]: 0.9
- Fold change [17]: 11
- Fold change [18]: >100
- Fold change [19]: 92
- Fold change [20]: >100
- Fold change [21]: 50
- Fold change [22]: 0.6
- Fold change [23]: 2.6
- Fold change [24]: 2.4
- Fold change [25]: 32
- Fold change [26]: 1.2
- Fold change [27]: 0.3
- Fold change [28]: 0.6
- Fold change [29]: 82
- Fold change [30]: >100
- Fold change [31]: 16
- Fold change [32]: 1.8
- Fold change [33]: >100
- Fold change [34]: >100
- Fold change [35]: 3.3
- Fold change [36]: 4.2
- Fold change [37]: 0.6
- Fold change [38]: 1.6
- Fold change [39]: 0.7
- Fold change [40]: 2.2
- Fold change [41]: 11
- Fold change [42]: 1.3
- Fold change [43]: 1.5
- Fold change [44]: 65
- Fold change [45]: 16
- Fold change [46]: >100
- Fold change [47]: 0.6
- Fold change [48]: 2.4
- Fold change [49]: 2.5
- Fold change [50]: 20
- Fold change [51]: 11
- Fold change [52]: 15
- Fold change [53]: 13

Structure (SMILES): Cc1ccnc2c1NC(=O)c1cccnc1N2C1CC1 [NEVIRAPINE]
- Fold change [1]: >100
- Fold change [2]: >100
- Fold change [3]: 39
- Fold change [4]: >100
- Fold change [5]: >100
- Fold change [6]: >100
- Fold change [7]: >100
- Fold change [8]: >100
- Fold change [9]: 1
- Fold change [10]: >100
- Fold change [11]: >100
- Fold change [12]: >100
- Fold change [13]: 0.5
- Fold change [14]: >100
- Fold change [15]: >100
- Fold change [16]: >100
- Fold change [17]: 46
- Fold change [18]: >100
- Fold change [19]: >100
- Fold change [20]: >100
- Fold change [21]: >100
- Fold change [22]: 32
- Fold change [23]: >100
- Fold change [24]: 5.9
- Fold change [25]: >100
- Fold change [26]: >100
- Fold change [27]: 1.3
- Fold change [28]: 0.4
- Fold change [29]: >100
- Fold change [30]: >100
- Fold change [31]: >100
- Fold change [32]: 122
- Fold change [33]: >100
- Fold change [34]: >100
- Fold change [35]: 4.2
- Fold change [36]: >100
- Fold change [37]: 1.3
- Fold change [38]: >100
- Fold change [39]: 51
- Fold change [40]: 100
- Fold change [41]: 42
- Fold change [42]: >100
- Fold change [43]: 2.3
- Fold change [44]: >100
- Fold change [45]: >100
- Fold change [46]: >100
- Fold change [47]: >100
- Fold change [48]: >100
- Fold change [49]: >100
- Fold change [50]: >100
- Fold change [51]: >100
- Fold change [52]: >100
- Fold change [53]: >100
